Assay results as given in ChEMBL document CHEMBL1158789, “Sesquiterpenes from the red alga Laurencia tristicha” (J Nat Prod, 2005).
In brackets after ≈: the same amount, converted by molar mass.

Key:
Type in all cases: functional, cell-based
BGC-823 = experiment: Cytotoxicity against human BGC823 cells by MTT assay
Method in brief: (§1)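 Human tumour lines (A549 lung adenocarcinoma, BGC-823 stomach cancer, Bel 7402 hepatoma, HCT-8 colon cancer, HeLa) were exposed to the compounds and viability was read by MTT. Potency was expressed as IC50 in μg/mL.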

HCT-8 = experiment: Cytotoxicity against human HCT8 cells by MTT assay; method in brief: as §1
Bel-7402 = experiment: Cytotoxicity against human Bel7402 cells by MTT assay; method in brief: as §1
HeLa = experiment: Cytotoxicity against human HeLa cells by MTT assay; method in brief: as §1
A549 = experiment: Cytotoxicity against human A549 cells by MTT assay; method in brief: as §1

Cc1ccc([C@]2(C)CC[C@@H](C(C)(C)O)O2)cc1
IC50 (BGC-823): > 10 µg/mL | IC50 (HCT-8): > 10 µg/mL | IC50 (Bel-7402): > 10 µg/mL | IC50 (HeLa): > 10 µg/mL | IC50 (A549): > 10 µg/mL

C=C1[C@](C)(O)CC[C@@]1(C)c1ccc(C)cc1
IC50 (BGC-823): > 10 µg/mL | IC50 (HCT-8): > 10 µg/mL | IC50 (Bel-7402): > 10 µg/mL | IC50 (HeLa): > 10 µg/mL | IC50 (A549): > 10 µg/mL

C=C1[C@](C)(O)CC[C@@]1(C)c1ccc(C)cc1O
IC50 (BGC-823): > 10 µg/mL | IC50 (HCT-8): > 10 µg/mL | IC50 (Bel-7402): > 10 µg/mL | IC50 (HeLa): > 10 µg/mL | IC50 (A549): > 10 µg/mL

Cc1cc2c(cc1O)C[C@]1(CC[C@@H]3C[C@@]31C)O2
IC50 (BGC-823): > 10 µg/mL | IC50 (HCT-8): > 10 µg/mL | IC50 (Bel-7402): > 10 µg/mL | IC50 (HeLa): > 10 µg/mL | IC50 (A549): > 10 µg/mL

Cc1ccc(C(C)(O)C/C=C/C(C)(C)O)cc1 (stereo not given)
IC50 (BGC-823): > 10 µg/mL | IC50 (HCT-8): > 10 µg/mL | IC50 (Bel-7402): > 10 µg/mL | IC50 (HeLa): > 10 µg/mL | IC50 (A549): > 10 µg/mL

C=C1[C@]2(C)CC[C@@]1(C)c1cc(Br)c(C)cc1O2
IC50 (BGC-823): > 10 µg/mL | IC50 (HCT-8): > 10 µg/mL | IC50 (Bel-7402): > 10 µg/mL | IC50 (HeLa): > 10 µg/mL | IC50 (A549): > 10 µg/mL

Cc1ccc([C@]2(C)CC[C@H](C(C)(C)O)O2)cc1
IC50 (BGC-823): > 10 µg/mL | IC50 (HCT-8): > 10 µg/mL | IC50 (Bel-7402): > 10 µg/mL | IC50 (HeLa): > 10 µg/mL | IC50 (A549): > 10 µg/mL

Cc1ccc([C@]2(C)CC[C@@H]3C[C@@]32C)cc1O
IC50 (BGC-823): > 10 µg/mL | IC50 (HCT-8): > 10 µg/mL | IC50 (Bel-7402): > 10 µg/mL | IC50 (HeLa): > 10 µg/mL | IC50 (A549): > 10 µg/mL

C=C1[C@](C)(O)CC[C@@]1(C)c1ccc(C)c(O)c1
IC50 (BGC-823): > 10 µg/mL | IC50 (HCT-8): > 10 µg/mL | IC50 (Bel-7402): > 10 µg/mL | IC50 (HeLa): > 10 µg/mL | IC50 (A549): > 10 µg/mL

Cc1cc2c(cc1Br)[C@]1(C)CC[C@H](C)[C@]1(CO)O2 [APLYSINOL]
IC50 (BGC-823): > 10 µg/mL | IC50 (HCT-8): > 10 µg/mL | IC50 (Bel-7402): > 10 µg/mL | IC50 (HeLa): > 10 µg/mL | IC50 (A549): > 10 µg/mL

Cc1cc2c(cc1Br)[C@]1(C)CC[C@H](C)[C@]1(C)O2 [APLYSIN]
IC50 (BGC-823): > 10 µg/mL | IC50 (HCT-8): > 10 µg/mL | IC50 (Bel-7402): > 10 µg/mL | IC50 (HeLa): > 10 µg/mL | IC50 (A549): > 10 µg/mL

CC(C)=CCCC(C)(O)c1ccc(C)cc1 (stereo not given) [GOSSONOROL]
IC50 (BGC-823): > 10 µg/mL | IC50 (HCT-8): > 10 µg/mL | IC50 (Bel-7402): > 10 µg/mL | IC50 (HeLa): > 10 µg/mL | IC50 (A549): > 10 µg/mL

CC1(C)[C@]23C[C@H](Br)[C@@](C)(Cl)C[C@@H]2O[C@]1(Br)[C@H](O)[C@H]1O[C@]13C [JOHNSTONOL]
IC50 (BGC-823): > 10 µg/mL | IC50 (HCT-8): > 10 µg/mL | IC50 (Bel-7402): > 10 µg/mL | IC50 (HeLa): > 10 µg/mL | IC50 (A549): > 10 µg/mL

Cc1cc(O)c([C@]2(C)CC[C@@H]3C[C@@]32C)cc1-c1cc([C@]2(C)CC[C@@H]3C[C@@]32C)c(O)cc1C [LAUREBIPHENYL]
IC50 (BGC-823): 1.22 µg/mL (≈ 2.83 µM) | IC50 (HCT-8): 1.77 µg/mL (≈ 4.11 µM) | IC50 (Bel-7402): 1.91 µg/mL (≈ 4.44 µM) | IC50 (HeLa): 1.61 µg/mL (≈ 3.74 µM) | IC50 (A549): 1.68 µg/mL (≈ 3.9 µM)
